According to ChEMBL document CHEMBL1145212, “Fluorinated diaryl sulfides as serotonin transporter ligands: synthesis, structure-activity relationship study, and in vivo evaluation of fluorine-18-labeled compounds as PET imaging agents” (J Med Chem, 2005):

Legend:
Rattus norvegicus [1] = assay: Biodistribution of [18F]AFA in rat hypothalamus at 30 min postinjection in vivo; format: ADME, organism-based; settings: 0.5 h
Procedure, shortened: (§1)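 Male Sprague-Dawley rats, three per time point, received the F-18 radioligand in saline (~20 µCi per rat at injection) by tail vein. Under CO2 anesthesia they were decapitated at 10, 30, 60, 90 or 120 min. Blood and dissected brain regions were weighed and gamma counted. Activity was decay-corrected, and injected dose was corrected for tail residual activity. Uptake was expressed as %ID/g versus injectate standards, mean ± SD.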

Rattus norvegicus [2] = assay: Biodistribution of [18F]AFA in rat cerebellum at 30 min postinjection in vivo; format: ADME, organism-based; settings: 0.5 h; procedure, shortened: as §1
Rattus norvegicus [3] = species: Rattus norvegicus; assay: Specific binding of [18F]AFA in thalamus of rat pretreated with compound 7c; n=3; format: functional
Rattus norvegicus [4] = assay: Biodistribution of [18F]AFA in rat hippocampus at 120 min postinjection in vivo; format: ADME, organism-based; settings: 2 h; procedure, shortened: as §1
Rattus norvegicus [5] = species: Rattus norvegicus; assay: Specific binding of [18F]AFA in hypothalamus of rat pretreated with compound 7c; n=3; format: functional
Rattus norvegicus [6] = assay: Biodistribution of [18F]AFA in rat hippocampus at 10 min postinjection in vivo; format: ADME, organism-based; procedure, shortened: as §1
Rattus norvegicus [7] = assay: Biodistribution of [18F]AFA in rat thalamus at 30 min postinjection in vivo; format: ADME, organism-based; settings: 0.5 h
Procedure, shortened: (§2)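 Male Sprague-Dawley rats, three per group, received ~20 µCi of the F-18 radioligand in saline by tail-vein injection. Rats were anesthetized with CO2 and decapitated at 10, 30, 60, 90 or 120 min. Blood and brain regions were weighed and gamma-counted. %ID/g was decay- and tail-residual-corrected against F-18 standards made from the injectate and reported as mean ± SD.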

Rattus norvegicus [8] = assay: Biodistribution of [18F]AFA in rat striatum at 10 min postinjection in vivo; format: ADME, organism-based; procedure, shortened: as §1
Rattus norvegicus [9] = assay: Biodistribution of [18F]AFA in rat hypothalamus at 120 min postinjection in vivo; format: ADME, organism-based; settings: 2 h; procedure, shortened: as §1
Rattus norvegicus [10] = species: Rattus norvegicus; assay: Specific binding of [18F]AFA in striatum of rat pretreated with compound 7c; n=3; format: functional
Rattus norvegicus [11] = assay: Biodistribution of [18F]AFA in rat cerebellum at 60 min postinjection in vivo; format: ADME, organism-based; settings: 1 h; procedure, shortened: as §1
Rattus norvegicus [12] = assay: Biodistribution of [18F]AFA in rat striatum 60 min postinjection in vivo; format: ADME, organism-based; settings: 1 h; procedure, shortened: as §1
Rattus norvegicus [13] = assay: Biodistribution of [18F]-AFA in rat thalamus at 120 min postinjection in vivo; format: ADME, organism-based; settings: 2 h; procedure, shortened: as §1
Rattus norvegicus [14] = assay: Biodistribution of [18F]AFA in rat blood at 30 min postinjection in vivo; format: ADME, organism-based; settings: 0.5 h; procedure, shortened: as §1
Rattus norvegicus [15] = assay: Biodistribution of [18F]AFA in rat thalamus at 10 min postinjection in vivo; format: ADME, organism-based; procedure, shortened: as §2
Rattus norvegicus [16] = assay: Biodistribution of [18F]AFA in rat hippocampus at 90 min postinjection in vivo; format: ADME, organism-based; settings: 1.5 h; procedure, shortened: as §1
Rattus norvegicus [17] = assay: Biodistribution of [18F]AFA in rat striatum at 120 min postinjection in vivo; format: ADME, organism-based; settings: 2 h; procedure, shortened: as §1
Rattus norvegicus [18] = assay: Biodistribution of [18F]AFA in rat blood at 90 min postinjection in vivo; format: ADME, organism-based; settings: 1.5 h; procedure, shortened: as §1
Rattus norvegicus [19] = assay: Biodistribution of [18F]AFA in rat striatum at 90 min postinjection in vivo; format: ADME, organism-based; settings: 1.5 h; procedure, shortened: as §2
Rattus norvegicus [20] = assay: Biodistribution of [18F]AFA in rat cerebellum at 90 min postinjection in vivo; format: ADME, organism-based; settings: 1.5 h; procedure, shortened: as §1
Rattus norvegicus [21] = species: Rattus norvegicus; assay: Specific binding of [18F]AFA in hippocampus of rat pretreated with compound 7c; n=3; format: functional
Rattus norvegicus [22] = assay: Biodistribution of [18F]AFA in rat thalamus at 90 min postinjection in vivo; format: ADME, organism-based; settings: 1.5 h; procedure, shortened: as §2
Rattus norvegicus [23] = assay: Biodistribution of [18F]AFA in rat cerebellum at 10 min postinjection in vivo; format: ADME, organism-based; procedure, shortened: as §1
Rattus norvegicus [24] = assay: Biodistribution of [18F]AFA in rat thalamus at 60 min postinjection in vivo; format: ADME, organism-based; settings: 1 h; procedure, shortened: as §2
Rattus norvegicus [25] = assay: Biodistribution of [18F]AFA in rat frontal cortex at 120 min postinjection in vivo; format: ADME, organism-based; settings: 2 h; procedure, shortened: as §1
Rattus norvegicus [26] = assay: Biodistribution of [18F]AFA in rat hippocampus at 60 min postinjection in vivo; format: ADME, organism-based; settings: 1 h; procedure, shortened: as §1
Rattus norvegicus [27] = assay: Biodistribution of [18F]AFA in rat hypothalamus at 10 min postinjection in vivo; format: ADME, organism-based; procedure, shortened: as §1
Rattus norvegicus [28] = assay: Biodistribution of [18F]-AFA in rat hypothalamus at 60 min postinjection in vivo; format: ADME, organism-based; settings: 1 h; procedure, shortened: as §1
Rattus norvegicus [29] = assay: Biodistribution of [18F]AFA in rat blood at 120 min postinjection in vivo; format: ADME, organism-based; settings: 2 h; procedure, shortened: as §1
Rattus norvegicus [30] = assay: Biodistribution of [18F]AFA in rat blood at 60 min postinjection in vivo; format: ADME, organism-based; settings: 1 h; procedure, shortened: as §1
Rattus norvegicus [31] = species: Rattus norvegicus; assay: Specific binding of [18F]AFA in frontal cortex of rat pretreated with compound 7c; n=3; format: functional
Rattus norvegicus [32] = assay: Biodistribution of [18F]AFA in rat frontal cortex at 60 min postinjection in vivo; format: ADME, organism-based; settings: 1 h; procedure, shortened: as §1
Rattus norvegicus [33] = assay: Biodistribution of [18F]AFA in rat hypothalamus at 90 min postinjection in vivo; format: ADME, organism-based; settings: 1.5 h; procedure, shortened: as §1
Rattus norvegicus [34] = assay: Biodistribution of [18F]AFA in rat blood at 10 min postinjection in vivo; format: ADME, organism-based; procedure, shortened: as §1
Rattus norvegicus [35] = assay: Biodistribution of [18F]AFA in rat striatum at 30 min postinjection in vivo; format: ADME, organism-based; settings: 0.5 h; procedure, shortened: as §1
Rattus norvegicus [36] = assay: Biodistribution of [18F]AFA in rat frontal cortex at 10 min postinjection in vivo; format: ADME, organism-based; procedure, shortened: as §1
Rattus norvegicus [37] = assay: Biodistribution of [18F]AFA in rat frontal cortex at 30 min postinjection in vivo; format: ADME, organism-based; settings: 0.5 h; procedure, shortened: as §1
Rattus norvegicus [38] = assay: Biodistribution of [18F]AFA in rat hippocampus at 30 min postinjection in vivo; format: ADME, organism-based; settings: 0.5 h; procedure, shortened: as §1
Rattus norvegicus [39] = assay: Biodistribution of [18F]AFA in rat frontal cortex at 90 min postinjection in vivo; format: ADME, organism-based; settings: 1.5 h; procedure, shortened: as §1
Rattus norvegicus [40] = assay: Biodistribution of [18F]AFA in rat cerebellum at 120 min postinjection in vivo; format: ADME, organism-based; settings: 2 h; procedure, shortened: as §1

CN(C)Cc1ccccc1Sc1ccc([18F])cc1N
Biodistribution (Rattus norvegicus [1]): 0.66 %ID/g
Biodistribution (Rattus norvegicus [2]): 0.2 %ID/g
Specific binding (Rattus norvegicus [3]): 0.81 %ID/g
Biodistribution (Rattus norvegicus [4]): 0.1 %ID/g
Specific binding (Rattus norvegicus [5]): 0.62 %ID/g
Biodistribution (Rattus norvegicus [6]): 0.54 %ID/g
Biodistribution (Rattus norvegicus [7]): 0.69 %ID/g
Biodistribution (Rattus norvegicus [8]): 0.65 %ID/g
Biodistribution (Rattus norvegicus [9]): 0.17 %ID/g
Specific binding (Rattus norvegicus [10]): 0.37 %ID/g
Biodistribution (Rattus norvegicus [11]): 0.07 %ID/g
Biodistribution (Rattus norvegicus [12]): 0.26 %ID/g
Biodistribution (Rattus norvegicus [13]): 0.16 %ID/g
Biodistribution (Rattus norvegicus [14]): 0.16 %ID/g
Biodistribution (Rattus norvegicus [15]): 0.72 %ID/g
Biodistribution (Rattus norvegicus [16]): 0.18 %ID/g
Biodistribution (Rattus norvegicus [17]): 0.11 %ID/g
Biodistribution (Rattus norvegicus [18]): 0.08 %ID/g
Biodistribution (Rattus norvegicus [19]): 0.19 %ID/g
Biodistribution (Rattus norvegicus [20]): 0.04 %ID/g
Specific binding (Rattus norvegicus [21]): 0.55 %ID/g
Biodistribution (Rattus norvegicus [22]): 0.23 %ID/g
Biodistribution (Rattus norvegicus [23]): 0.38 %ID/g
Biodistribution (Rattus norvegicus [24]): 0.34 %ID/g
Biodistribution (Rattus norvegicus [25]): 0.11 %ID/g
Biodistribution (Rattus norvegicus [26]): 0.23 %ID/g
Biodistribution (Rattus norvegicus [27]): 0.73 %ID/g
Biodistribution (Rattus norvegicus [28]): 0.38 %ID/g
Biodistribution (Rattus norvegicus [29]): 0.07 %ID/g
Biodistribution (Rattus norvegicus [30]): 0.08 %ID/g
Specific binding (Rattus norvegicus [31]): 0.53 %ID/g
Biodistribution (Rattus norvegicus [32]): 0.28 %ID/g
Biodistribution (Rattus norvegicus [33]): 0.3 %ID/g
Biodistribution (Rattus norvegicus [34]): 0.27 %ID/g
Biodistribution (Rattus norvegicus [35]): 0.58 %ID/g
Biodistribution (Rattus norvegicus [36]): 0.81 %ID/g
Biodistribution (Rattus norvegicus [37]): 0.65 %ID/g
Biodistribution (Rattus norvegicus [38]): 0.48 %ID/g
Biodistribution (Rattus norvegicus [39]): 0.2 %ID/g
Biodistribution (Rattus norvegicus [40]): 0.04 %ID/g
